Assay results from ChEMBL document CHEMBL1153124, “5-Lipoxygenase-activating protein inhibitors. Part 2: 3-{5-((S)-1-Acetyl-2,3-dihydro-1H-indol-2-ylmethoxy)-3-tert-butylsulfanyl-1-[4-(5-methoxy-pyrimidin-2-yl)-benzyl]-1H-indol-2-yl}-2,2-dimethyl-propionic acid (AM679)--a potent FLAP inhibitor” (Bioorg Med Chem Lett, 2010).

Columns and labels:
[1] = Inhibition of LTB4 production in calcium ionophore A23187 treated human leukocytes; format: functional, cell-based; settings: Leukocyte
Procedure, shortened: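 Human leukocytes challenged with calcium ionophore; LTB4 produced by the cells was measured. IC50 is the average of n ≥ 3.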

[2] = target: T1, Arachidonate 5-lipoxygenase-activating protein (Homo sapiens, UniProt P20292); test: Binding affinity to FLAP in human PMN derived membrane; format: cell membranes
T1 sequence (P20292 whole entry): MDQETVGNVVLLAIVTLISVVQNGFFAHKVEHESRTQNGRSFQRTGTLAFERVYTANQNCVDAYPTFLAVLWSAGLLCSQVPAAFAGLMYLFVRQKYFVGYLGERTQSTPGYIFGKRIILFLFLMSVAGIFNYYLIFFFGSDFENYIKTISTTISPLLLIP
Procedure, shortened: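 FLAP binding measured in membranes derived from human polymorphonuclear leukocytes (PMN). IC50 values are the average of n ≥ 3.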

Blood = test: Inhibition of LTB4 production in calcium ionophore treated A23187 human whole blood after 15 mins; format: functional, tissue-based; settings: 0.25 h
CYP2C9 = CYP2C9 (Homo sapiens, UniProt P11712); test: Inhibition of CYP2C9 at 10 uM; format: ADME
CYP2C9, sequence (P11712 whole entry): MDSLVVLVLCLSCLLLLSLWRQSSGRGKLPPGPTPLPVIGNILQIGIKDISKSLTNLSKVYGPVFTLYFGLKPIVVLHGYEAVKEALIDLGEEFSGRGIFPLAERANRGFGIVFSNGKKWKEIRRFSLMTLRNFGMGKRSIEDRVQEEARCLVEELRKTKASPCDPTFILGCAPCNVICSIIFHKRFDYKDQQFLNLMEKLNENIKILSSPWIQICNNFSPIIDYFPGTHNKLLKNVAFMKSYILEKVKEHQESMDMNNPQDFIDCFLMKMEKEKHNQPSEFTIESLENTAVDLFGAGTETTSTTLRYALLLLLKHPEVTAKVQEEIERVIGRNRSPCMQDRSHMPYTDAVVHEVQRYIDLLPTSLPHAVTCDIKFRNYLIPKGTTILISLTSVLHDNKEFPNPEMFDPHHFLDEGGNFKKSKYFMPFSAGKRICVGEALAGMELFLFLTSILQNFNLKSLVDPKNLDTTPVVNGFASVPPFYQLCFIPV

CYP3A4 = CYP3A4 (Homo sapiens, UniProt P08684); test: Inhibition of CYP3A4 at 10 uM; format: ADME
CYP3A4, sequence (P08684 whole entry): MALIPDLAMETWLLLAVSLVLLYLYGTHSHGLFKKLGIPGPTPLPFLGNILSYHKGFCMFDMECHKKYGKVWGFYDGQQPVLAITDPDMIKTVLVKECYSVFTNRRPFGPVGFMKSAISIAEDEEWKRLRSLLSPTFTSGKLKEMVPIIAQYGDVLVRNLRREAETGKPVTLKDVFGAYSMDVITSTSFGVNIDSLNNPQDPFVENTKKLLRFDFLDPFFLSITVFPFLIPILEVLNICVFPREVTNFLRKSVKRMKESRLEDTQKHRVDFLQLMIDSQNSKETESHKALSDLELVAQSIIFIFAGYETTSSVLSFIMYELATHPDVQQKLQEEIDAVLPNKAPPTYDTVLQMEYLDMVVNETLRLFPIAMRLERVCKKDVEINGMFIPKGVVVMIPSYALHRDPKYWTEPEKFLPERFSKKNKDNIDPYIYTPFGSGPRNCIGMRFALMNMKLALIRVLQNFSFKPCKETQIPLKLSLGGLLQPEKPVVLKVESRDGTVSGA

Cytochrome P450 2C9 = Cytochrome P450 2C9 (Homo sapiens, UniProt P11712); test: Inhibition of CYP2C9; format: ADME
Cytochrome P450 2C9, sequence (P11712 whole entry): as the sequence (P11712 whole entry) above

[3] = Bioavailability in rat at 10 mg/kg; format: ADME, organism-based; settings: in vivo
Procedure, shortened: (§1)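 Rat, oral dosing at 10 mg/kg given as the sodium carboxylate salt. Read-outs: F, clearance, Cmax, AUC and half-life.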

[4] = Cmax in rat at 10 mg/kg, po; format: ADME, organism-based; set-up: dose 10 mg/kg, route oral; settings: in vivo; procedure, shortened: as §1
[5] = AUC in rat at 10 mg/kg, po; format: ADME, organism-based; set-up: dose 10 mg/kg, route oral; settings: plasma; procedure, shortened: as §1
[6] = Clearance in rat at 10 mg/kg, po; format: ADME, organism-based; set-up: dose 10 mg/kg, route oral; settings: in vivo; procedure, shortened: as §1

| SMILES | IC50 [1] [nM] | IC50 [2] [nM] | IC50 (Blood) [nM] | further results |
| --- | --- | --- | --- | --- |
| CC(C)(C)OC(=O)N1c2ccccc2C[C@H]1COc1ccc2c(c1)c(SC(C)(C)C)c(CC(C)(C)C(=O)O)n2Cc1ccc(Cl)cc1 | 106 | 1100 | – | – |
| CC(=O)N1c2ccccc2C[C@H]1COc1ccc2c(c1)c(Cc1ccccc1)c(CC(C)(C)C(=O)O)n2Cc1ccc(Cl)cc1 | 1.5 | 15.2 | 428 | inhibition at 10 µM (CYP2C9): > 80%; inhibition at 10 µM (CYP3A4): > 80% |
| CC(C)(C)OC(=O)N1CCC[C@@H]1COc1ccc2c(c1)c(SC(C)(C)C)c(CC(C)(C)C(=O)O)n2Cc1ccc(Cl)cc1 | 193 | 1810 | 67800 | – |
| CC(=O)N1c2ccccc2C[C@H]1COc1ccc2c(c1)c([S+]([O-])C(C)(C)C)c(CC(C)(C)C(=O)O)n2Cc1ccc(Cl)cc1 (stereo partly drawn) | 335 | 74 | 23200 | – |
| COc1ccc(-c2ccc(Cn3c(CC(C)(C)C(=O)O)c(SC(C)(C)C)c4cc(OC[C@@H]5Cc6ccccc6N5C(C)=O)ccc43)cc2)nn1 | 12.6 | 3.2 | 1110 | – |
| CC(C)(C)Sc1c(CC(C)(C)C(=O)O)n(Cc2ccc(Cl)cc2)c2ccc(OCc3ccc4ccccc4n3)cc12 [QUIFLAPON] | – | – | – | IC50 (Cytochrome P450 2C9): 500 nM |
| CC(C)(C)Sc1c(CC(C)(C)C(=O)O)n(Cc2ccc(Cl)cc2)c2ccc(OC[C@@H]3CCCN3C(=O)C3CC3)cc12 | 8 | 50 | 885 | – |
| COc1ccc(-c2ccc(Cn3c(CC(C)(C)C(=O)O)c(SC(C)(C)C)c4cc(OC[C@@H]5Cc6ccccc6N5C(C)=O)ccc43)cc2)cn1 | 1.8 | 9.3 | 276 | – |
| CC(=O)N1c2ccccc2C[C@H]1COc1ccc2c(c1)c(C(=O)C(C)(C)C)c(CC(C)(C)C(=O)[O-])n2Cc1ccc(Cl)cc1.[Na+] | – | – | – | bioavailability [3]: 7%; Cmax [4]: 270 nM |
| CCC(=O)N1CCC[C@H]1COc1ccc2c(c1)c(SC(C)(C)C)c(CC(C)(C)C(=O)O)n2Cc1ccc(Cl)cc1 | 1.5 | 4 | 307 | – |
| CC(C)(C)OC(=O)N1CCC[C@H]1COc1ccc2c(c1)c(SC(C)(C)C)c(CC(C)(C)C(=O)O)n2Cc1ccc(Cl)cc1 | 29 | 1110 | 17200 | – |
| CC(C)(C)Sc1c(CC(C)(C)C(=O)O)n(Cc2ccc(Cl)cc2)c2ccc(OC[C@@H]3CCCN3C(=O)c3ccccc3)cc12 | 110 | 1340 | 22300 | – |
| CC(=O)N1c2ccccc2C[C@H]1COc1ccc2c(c1)c(SC(C)(C)C)c(CC(C)(C)C(=O)O)n2Cc1ccc(-c2ccc(F)cn2)cc1 | 0.5 | 1.7 | 235 | – |
| COc1ccc(-c2ccc(Cn3c(CC(C)(C)C(=O)O)c(SC(C)(C)C)c4cc(OC[C@@H]5Cc6ccccc6N5C(C)=O)ccc43)cc2)nc1 | 0.5 | 3.8 | 373 | – |
| CC(C)(C)Sc1c(CC(C)(C)C(=O)O)n(Cc2ccc(Cl)cc2)c2ccc(OC[C@@H]3CCCN3S(C)(=O)=O)cc12 | 30 | 441 | 4300 | – |
| COc1nc(-c2ccc(Cn3c(CC(C)(C)C(=O)O)c(SC(C)(C)C)c4cc(OC[C@@H]5Cc6ccccc6N5C(C)=O)ccc43)cc2)cs1 | 0.6 | 2.5 | 573 | – |
| CC(=O)N1CCC[C@H]1COc1ccc2c(c1)c(SC(C)(C)C)c(CC(C)(C)C(=O)O)n2Cc1ccc(Cl)cc1 | 16 | 6 | 403 | inhibition at 10 µM (CYP2C9): 93%; bioavailability [3]: 10%; AUC [5]: 1200 ng·h/mL; inhibition at 10 µM (CYP3A4): 64%; CL/F [6]: 20 mL/min/kg |

| SMILES | IC50 [1] [nM] | IC50 [2] [nM] | IC50 (Blood) [nM] | further results |
| --- | --- | --- | --- | --- |
| CC(C)(C)Sc1c(CC(C)(C)C(=O)O)n(Cc2ccc(Cl)cc2)c2ccc(OCC(=O)c3ccc(F)cc3)cc12 | 769 | 13 | 11800 | – |
| CC(=O)N1c2ccccc2C[C@H]1COc1ccc2c(c1)c(CCC(C)(C)C)c(CC(C)(C)C(=O)O)n2Cc1ccc(Cl)cc1 | 4.2 | 4.7 | 405 | inhibition at 10 µM (CYP2C9): > 80%; inhibition at 10 µM (CYP3A4): > 80% |
| CC(C)(C)Sc1c(CC(C)(C)C(=O)O)n(Cc2ccc(Cl)cc2)c2ccc(OC[C@@H]3CCCN3)cc12 | 2780 | > 10000 | – | – |
| CC(=O)N1c2ccccc2C[C@H]1COc1ccc2c(c1)c(S(=O)(=O)C(C)(C)C)c(CC(C)(C)C(=O)O)n2Cc1ccc(Cl)cc1 | 19 | 4.5 | 1740 | – |
| CC(C)(C)Sc1c(CC(C)(C)C(=O)O)n(Cc2ccc(Cl)cc2)c2ccc(OC[C@@H]3Cc4ccccc4N3)cc12 | 4.1 | 85 | 1430 | – |
| CC(=O)N1c2ccccc2C[C@H]1COc1ccc2c(c1)c(C(=O)C(C)C)c(CC(C)(C)C(=O)O)n2Cc1ccc(Cl)cc1 | 20.6 | 20.6 | 4900 | – |
| CC(C)(C)Sc1c(CC(C)(C)C(=O)O)n(Cc2ccc(Cl)cc2)c2ccc(OCC(O)c3ccc(F)cc3)cc12 (stereo not drawn) | 7 | 19 | 469 | – |
| CC(C)(C)OC(=O)N1c2ccccc2C[C@@H]1COc1ccc2c(c1)c(SC(C)(C)C)c(CC(C)(C)C(=O)O)n2Cc1ccc(Cl)cc1 | 102 | > 10000 | 12300 | – |
| CC(C)C(=O)N1CCC[C@H]1COc1ccc2c(c1)c(SC(C)(C)C)c(CC(C)(C)C(=O)O)n2Cc1ccc(Cl)cc1 | 51 | 186 | 5660 | – |
| CC(C)(C)Sc1c(CC(C)(C)C(=O)O)n(Cc2ccc(Cl)cc2)c2ccc(OCC(N)=O)cc12 | 28 | 38 | 2140 | – |
| CC(=O)N1c2ccccc2C[C@H]1COc1ccc2c(c1)cc(CC(C)(C)C(=O)O)n2Cc1ccc(Cl)cc1 | 12.9 | 218 | 31500 | – |
| CC(=O)N1c2ccccc2C[C@H]1COc1ccc2c(c1)c(SC(C)(C)C)c(CC(C)(C)C(=O)O)n2Cc1ccc(Cl)cc1 | 0.5 | 1.4 | 169 | inhibition at 10 µM (CYP2C9): 96%; bioavailability [3]: 11%; Cmax [4]: 270 nM; inhibition at 10 µM (CYP3A4): 80%; CL/F [6]: 25 mL/min/kg |
| CC(=O)N[C@H](COc1ccc2c(c1)c(SC(C)(C)C)c(CC(C)(C)C(=O)O)n2Cc1ccc(Cl)cc1)c1ccccc1 | 72 | 581 | 23100 | – |
| CC(=O)N1c2ccccc2C[C@H]1COc1ccc2c(c1)c(CC(C)C)c(CC(C)(C)C(=O)O)n2Cc1ccc(Cl)cc1 | 0.5 | 35 | 200 | inhibition at 10 µM (CYP2C9): > 80%; inhibition at 10 µM (CYP3A4): > 80% |
| CC(=O)N1c2ccccc2C[C@H]1COc1ccc2c(c1)c(C(=O)c1ccccc1)c(CC(C)(C)C(=O)O)n2Cc1ccc(Cl)cc1 | 263 | > 10000 | 63100 | – |
| CC(C)(C)Sc1c(CC(C)(C)C(=O)O)n(Cc2ccc(Cl)cc2)c2ccc(OC[C@@H]3CCC(=O)N3)cc12 | 108 | 616 | 9020 | – |
| CC(=O)N1c2ccccc2C[C@H]1COc1ccc2c(c1)c(C(=O)C(C)(C)C)c(CC(C)(C)C(=O)O)n2Cc1ccc(Cl)cc1 | 1.3 | 19 | 521 | – |
